Assay results reported in ChEMBL document CHEMBL4382237, “Design, Synthesis, and Biological Evaluation of 2-Nitroimidazopyrazin-one/-es with Antitubercular and Antiparasitic Activity” (J Med Chem, 2018).
≈ marks a conversion by molar mass, not a printed value. Calls of active or inactive are those of the source. The calls are words filed in the database; no cut-off is given here.

Tests used:
[1] = Apparent permeability across basolateral to apical side in human Caco2 cells assessed as mean drug recovery at 2 uM after 2 hrs by lucifer yellow dye-based LC-MS/MS analysis; settings: Caco-2
[2] = Apparent permeability across apical to basolateral side in human Caco2 cells at 2 uM after 2 hrs by lucifer yellow dye-based LC-MS/MS analysis; settings: caco-2, 2 h
[3] = Apparent permeability across basolateral to apical side in human Caco2 cells at 2 uM after 2 hrs by lucifer yellow dye-based LC-MS/MS analysis; settings: caco-2, 2 h
[4] = Apparent permeability across apical to basolateral side in human Caco2 cells assessed as mean drug recovery at 2 uM after 2 hrs by lucifer yellow dye-based LC-MS/MS analysis; settings: caco-2, 2 h
[5] = Protein binding in human plasma at 5 uM after 30 mins by LC-MS/MS analysis based ultrafiltration method; settings: 0.5 h
[6] = Metabolic stability in CD-1 mouse liver microsomes assessed as parent compound remaining at 3 uM after 2 hrs by LC-MS/MS analysis
[7] = Metabolic stability in CD-1 mouse plasma assessed as parent compound remaining at 3 uM after 2 hrs by LC-MS/MS analysis
[8] = system: Clostridioides difficile; experiment: Antibacterial activity against Clostridium difficile 630 ATCC BAA-1382 by broth microdilution assay; type: functional
How it was run: (§1)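 Broth microdilution run essentially per an earlier report. MIC taken as the lowest concentration with no visible growth. Replicates typically agreed within one 2-fold dilution. The median MIC is reported, with a range where the median fell between two tested concentrations.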

[9] = Metabolic stability in human liver microsomes assessed as parent compound remaining at 3 uM after 2 hrs by LC-MS/MS analysis
[10] = Metabolic stability in human plasma assessed as parent compound remaining at 3 uM after 2 hrs by LC-MS/MS analysis
[11] = system: Giardia intestinalis; experiment: Antiparasitic activity against Giardia lamblia WB trophozoites after 24 to 48 hrs by CellTiter-Glo luminescent cell viability assay; settings: Giardia duodenalis
[12] = buffer, 24 h, 200 µM
[13] = buffer, pH 7.4, 24 h, 200 µM
[14] = system: Trypanosoma brucei brucei; experiment: Antiparasitic activity against bloodstream form of Trypanosoma brucei brucei strain 427 after 48 hrs by resazurin dye-based assay; type: functional, organism-based; settings: for IC50: strain 427, 48 h
[15] = physchem; settings: PBS, pH 7.4
[16] = system: Mycobacterium tuberculosis; experiment: Antibacterial activity against non-replicating Mycobacterium tuberculosis H37Rv after 5 days under hypoxic condition by resazurin dye-based fluorescence assay; type: functional; settings: 120 h
How it was run: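 Same H37Rv inoculum (OD600 0.001, ~2 x 10^4 CFU/mL) in 7H9S with serially diluted compound. Plates held 5 days at 0.1% oxygen, then resazurin plus Tween-80 added.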

[17] = system: Entamoeba histolytica; experiment: Antiparasitic activity against Entamoeba histolytica HM-1:IMSS trophozoites after 24 to 48 hrs by CellTiter-Glo luminescent cell viability assay; type: functional, organism-based
How it was run: (§2)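 Axenic trophozoites were kept in TYI-S-33 with penicillin (100 U/mL) and streptomycin (100 µg/mL) and harvested in log phase. 5000 parasites per well were exposed to a final 8-point two-fold series of 0.39–50 µM, from 10 mM DMSO stocks. Plates were incubated 24–48 h at 37 °C under anaerobic conditions. ATP luminescence viability was read in triplicate. Percent inhibition is given at the highest concentration tested.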

[18] = physchem; settings: water
[19] = system: HEK293; experiment: Cytotoxicity against HEK293 cells after 24 hrs by resazurin dye-based fluorescence assay; type: cell-based; settings: human, hek293, 24 h
How it was run: (§3)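 HEK293 (3000/well) and HepG2 (5000/well) were grown 24 h in DMEM with 10% FBS at 37 °C, 5% CO2. Cells were then exposed 24 h to a dilution series up to 100 µM (0.5% DMSO). 5 µM resazurin was added for 2 h, read at ex 560/em 590. 1% Triton X-100 served as lysis control. CC50 was derived from the curves.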

[20] = system: Cryptococcus neoformans; experiment: Antifungal activity against Cryptococcus neoformans H99 ATCC […] broth microdilution assay; type: functional; settings: var. grubii H99 ATCC 208821; how it was run: as §1
[21] = system: Mycobacterium tuberculosis; experiment: Antibacterial activity against Mycobacterium tuberculosis H37Rv after 5 days under normoxic condition by resazurin dye-based fluorescence assay; type: functional, organism-based
How it was run: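 H37Rv grown in 7H9/ADC/glycerol/Tyloxapol to mid-exponential phase, diluted to OD600 0.001 (~2 x 10^4 CFU/mL) in 7H9S with serially diluted compound. Incubated 5 days at 37 °C, then resazurin and Tween-80 added. Fluorescence (ex 530/em 590 nm) read after 24 h, normalised to no-drug and no-bacteria wells.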

[22] = system: Candida albicans; experiment: Antifungal activity against Candida albicans ATCC 90028 by broth microdilution assay; type: functional; how it was run: as §1
[23] = system: Escherichia coli; experiment: Antibacterial activity against Escherichia coli ATCC 25922 by broth microdilution assay; type: functional; how it was run: as §1
[24] = system: Staphylococcus aureus; experiment: Antibacterial activity against methicillin-resistant Staphylococcus aureus ATCC […] by broth microdilution assay; type: functional
[25] = system: Acinetobacter baumannii; experiment: Antibacterial activity against Acinetobacter baumannii ATCC 19606 by broth microdilution assay; type: functional; settings: ATCC 19606 = CIP 70.34 = JCM 6841; how it was run: as §1
[26] = system: Pseudomonas aeruginosa; experiment: Antibacterial activity against Pseudomonas aeruginosa ATCC 27853 by broth microdilution assay; type: functional; how it was run: as §1
[27] = system: Klebsiella pneumoniae; experiment: Antibacterial activity against Klebsiella pneumoniae 700603 by broth microdilution assay; type: functional; how it was run: as §1
[28] = system: Mycobacterium tuberculosis; experiment: Antibacterial activity against non-replicating Mycobacterium tuberculosis H37Rv assessed as inhibition of bacterial growth at 0.125 to 8 ug/ml after 5 days under hypoxic condition by resazurin dye-based fluorescence assay relative to control; type: functional
[29] = system: HepG2; experiment: Cytotoxicity against human HepG2 cells after 24 hrs by resazurin dye-based fluorescence assay; type: cell-based; settings: hepg2, 24 h; how it was run: as §3
[30] = system: Mycobacterium tuberculosis; experiment: Antibacterial activity against non-replicating Mycobacterium tuberculosis H37Rv assessed as inhibition of bacterial growth at 0.06 to 16 ug/ml after 5 days under hypoxic condition by resazurin dye-based fluorescence assay relative to control; type: functional; settings: at 0.06 to 16 µg/mL
[31] = system: Entamoeba histolytica; experiment: Antiparasitic activity against Entamoeba histolytica HM-1:IMSS trophozoites assessed as inhibition of parasitic growth at 50 uM after 24 to 48 hrs by CellTiter-Glo luminescent cell viability assay relative to control; type: functional; settings: read-out: GI; how it was run: as §2
[32] = system: Giardia intestinalis; experiment: Antiparasitic activity against Giardia lamblia WB trophozoites after 24 to 48 hrs by CellTiter-Glo luminescent cell viability assay; settings: Giardia duodenalis

Question: With `O=c1c2nc([N+](=O)[O-])cn2ccn1Cc1ccc(OC(F)(F)F)cc1` as the compound, how does the recovery at 2 h, 2 µM [1] read?
Answer: 97%

Question: What about the Papp [2] of the same compound?
Answer: 250 nm/s

Question: What about the Papp [3] of the same compound?
Answer: 220 nm/s

Question: What about the Drug recovery [4] of the same compound?
Answer: 83%

Question: And the PPB [5]?
Answer: 98%

Question: What about the Stability [6] of the same compound?
Answer: > 99%

Question: What about the Stability [7] of the same compound?
Answer: > 99%

Question: What about the MIC [8] of the same compound?
Answer: > 64 mg/L

Question: What about the Stability [9] of the same compound?
Answer: > 99%

Question: And the Stability [10]?
Answer: > 99%

Question: Which results are given for `CC(=O)OCCn1c(-c2ccccc2)cn2cc([N+](=O)[O-])nc2c1=O`?
Answer: IC50 [11]: 11 µM; IC50 ([11]; read-out: pIC50 (converted)): 10 µM; log(Kinetic_solubility) [12]: > -4; log(Kinetic_solubility) [13]: > -4; IC50 ([14]; read-out: IC50): 0.86 µM; IC50 ([14]; read-out: pIC50 (converted)): 0.794 µM; solubility kinetic at 24 h, 200 µM [15]: > 100 µM; MIC [16]: > 32 mg/L; IC50 ([17]; read-out: IC50): 34 µM; IC50 ([17]; read-out: pIC50 (converted)): 31.6 µM; solubility kinetic at 24 h, 200 µM [18]: > 100 µM

Question: Which IC50 [11] does the source give for `Cc1cccc(Cn2ccn3cc([N+](=O)[O-])nc3c2=O)c1` here?
Answer: 9 µM

Question: What about the IC50 ([11]; read-out: pIC50 (converted)) of the same compound?
Answer: 10 µM

Question: What about the CC50 [19] of the same compound?
Answer: > 100 µM

Question: What about the MIC [20] of the same compound?
Answer: > 32 mg/L

Question: What about the MIC [21] of the same compound?
Answer: 0.06 mg/L (≈ 0.211 µM)

Question: What about the MIC [22] of the same compound?
Answer: > 32 mg/L

Question: What about the MIC [23] of the same compound?
Answer: > 32 mg/L

Question: And the MIC [24]?
Answer: > 32 mg/L

Question: And the MIC [25]?
Answer: > 32 mg/L

Question: What about the IC50 ([14]; read-out: IC50) of the same compound?
Answer: 5.4 µM

Question: What about the IC50 ([14]; read-out: pIC50 (converted)) of the same compound?
Answer: 5.01 µM

Question: What about the MIC [26] of the same compound?
Answer: > 32 mg/L

Question: What about the MIC [27] of the same compound?
Answer: > 32 mg/L

Question: What about the “growth inhibition (GI)” value [28] of the same compound?
Answer: 70 - 90%

Question: And the CC50 [29]?
Answer: > 100 µM

Question: Which results are given for `O=c1c2nc([N+](=O)[O-])cn2ccn1Cc1cccc(C(F)(F)F)c1`?
Answer: IC50 [11]: 7.1 µM; IC50 ([11]; read-out: pIC50 (converted)): 7.94 µM; CC50 [19]: > 100 µM; MIC [20]: > 32 mg/L; MIC [21]: 0.06 mg/L (≈ 0.177 µM); MIC [22]: > 32 mg/L; MIC [23]: > 32 mg/L; MIC [24]: > 32 mg/L; MIC [25]: > 32 mg/L; IC50 ([14]; read-out: IC50): 5.3 µM; IC50 ([14]; read-out: pIC50 (converted)): 5.01 µM; solubility kinetic at 24 h, 200 µM [15]: < 5 µM; MIC [26]: > 32 mg/L; MIC [27]: > 32 mg/L; growth inhibition (GI) [30]: 70 - 90%; CC50 [29]: > 100 µM; solubility kinetic at 24 h, 200 µM [18]: < 5 µM

Question: With `Cc1cn2cc([N+](=O)[O-])nc2c(=O)n1Cc1ccc(OC(F)(F)F)cc1` as the compound, how does the IC50 [11] read?
Answer: 5.8 µM

Question: What about the IC50 ([11]; read-out: pIC50 (converted)) of the same compound?
Answer: 6.31 µM

Question: And the MIC [21]?
Answer: >32 mg/L

Question: What about the PPB [5] of the same compound?
Answer: 98%

Question: And the Stability [6]?
Answer: > 99%

Question: And the Stability [7]?
Answer: 99%

Question: What about the Stability [9] of the same compound?
Answer: > 99%

Question: What about the Stability [10] of the same compound?
Answer: 92%

Question: What about the IC50 ([14]; read-out: IC50) of the same compound?
Answer: 0.41 µM

Question: And the IC50 ([14]; read-out: pIC50 (converted))?
Answer: 3.98 µM

Question: And the MIC [16]?
Answer: > 32 mg/L

Question: And the IC50 ([17]; read-out: IC50)?
Answer: > 50 µM

Question: What about the IC50 ([17]; read-out: pIC50 (converted)) of the same compound?
Answer: > 50.1 µM

Question: Which IC50 [11] does the source give for `CC(=O)OCCOc1nc(C)cn2cc([N+](=O)[O-])nc12` here?
Answer: 21 µM

Question: And the IC50 ([11]; read-out: pIC50 (converted))?
Answer: 20 µM

Question: And the inhibition of growth at 50 µM [31]?
Answer: 42%

Question: What about the IC50 ([14]; read-out: IC50) of the same compound?
Answer: > 40 µM

Question: And the IC50 ([14]; read-out: pIC50 (converted))?
Answer: > 39.8 µM

Question: And the MIC [16]?
Answer: > 32 mg/L

Question: Which results are given for `O=c1c2nccn2ccn1Cc1ccc(F)cc1`?
Answer: Activity [32]: inactive; Activity [14]: inactive; Activity [17]: inactive

Question: What does the source list for `CC(=O)OCCn1c(C)cn2cc([N+](=O)[O-])nc2c1=O`?
Answer: IC50 [11]: 50 µM; IC50 ([11]; read-out: pIC50 (converted)): 50.1 µM; MIC [21]: >32 mg/L; log(Kinetic_solubility) [12]: > -4; inhibition of growth at 50 µM [31]: 41%; log(Kinetic_solubility) [13]: > -4; IC50 ([14]; read-out: IC50): 0.65 µM; IC50 ([14]; read-out: pIC50 (converted)): 0.631 µM; solubility kinetic at 24 h, 200 µM [15]: 100 to 200 µM (≈ 28 to 56 µg/mL); MIC [16]: > 32 mg/L; solubility kinetic at 24 h, 200 µM [18]: 100 to 200 µM (≈ 28 to 56 µg/mL)
